From ChEMBL document CHEMBL1148485, “Synthesis and biological evaluation of new selective cytotoxic cyclolignans derived from podophyllotoxin” (J Med Chem, 2004) come the findings set out here.

For one assay, the system named is A549. As to the kind of experiment: In vitro cytotoxicity against A-549 (human lung carcinoma) cell line. Format: functional, cell-based.
A further assay has as its system SK-MEL-28. As to the kind of experiment: Tested in vitro for antineoplastic activity against MEL-28 (human melanoma) tumor cell line. The format is functional, cell-based. In short, it runs like this: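 MEL-28 cells seeded at 2 × 10^4 cells/well in MEM–10% FCS containing graded compound concentrations. Incubated 4 days at 37 °C, 10% CO2, 98% humidity. Stained with crystal violet and inhibition judged against untreated controls, which were kept in exponential growth. Mean of duplicate wells.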

A further assay has as its system P388. As to the kind of experiment: Tested in vitro for antineoplastic activity against P-388 (lymphoid neoplasm from DBA/2 mouse) tumor cell line. Format: functional, cell-based. In short, it runs like this: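 P-388 cells seeded at 1 × 10^4 cells/well in MEM–10% FCS containing graded compound concentrations. Incubated 4 days at 37 °C, 10% CO2, 98% humidity. Inhibition scored by inverted microscopy against untreated controls, which were kept in exponential growth. Mean of duplicate wells.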

The nature of assay [1]: Selectivity index is the ratio of IC50 of P-388 cell line to that of HT-29. The format is functional.
A further assay has as its system HT-29. Kind of assay: In vitro cytotoxicity against HT-29 (human colon carcinoma) cell line. The format is functional, cell-based.

For `COC(=O)[C@@H]1C(/C=N/c2cc(C)c(C)cc2N)=Cc2cc3c(cc2C1c1cc(OC)c(OC)c(OC)c1)OCO3` (stereo partly specified), the IC50 in the assay on A549 (Homo sapiens, A549) stood at 900 nM; with SK-MEL-28 it was 900 nM; with P388, 900 nM; in the assay with HT-29 (Homo sapiens, HT-29), 200 nM. For the same molecule, the Selectivity index in assay [1] was determined as 4.5.
In the case of `COC(=O)[C@@H]1C(/C=N/c2ccccc2)=Cc2cc3c(cc2C1c1cc(OC)c(OC)c(OC)c1)OCO3` (stereo partly specified), the IC50 in the assay with A549 (Homo sapiens, A549) was determined as 20 nM; in the assay with SK-MEL-28, 1200 nM; in the assay on P388, 500 nM; in the assay with HT-29 (Homo sapiens, HT-29), 20 nM. The Selectivity index in assay [1] is 25.
On to `CCC/N=C/C1=Cc2cc3c(cc2C(c2cc(OC)c(OC)c(OC)c2)[C@@H]1C(=O)OC)OCO3` (stereo partly specified), for which the IC50 came out at 110 nM in the assay with A549 (Homo sapiens, A549); 1100 nM in the assay on P388; 10 nM with HT-29 (Homo sapiens, HT-29). The Selectivity index in assay [1] stood at 110.
Take `COC(=O)[C@@H]1C(/C=N/c2nccs2)=Cc2cc3c(cc2C1c1cc(OC)c(OC)c(OC)c1)OCO3` (stereo partly specified): the 50% inhibitory concentration (IC50) in the assay with A549 (Homo sapiens, A549) worked out at 250 nM; in the assay on SK-MEL-28, 250 nM; with P388, 200 nM; in the assay on HT-29 (Homo sapiens, HT-29), 25 nM. The Selectivity index in assay [1] stood at 8.
On to `COC(=O)[C@@H]1C(/C=N/CCO)=Cc2cc3c(cc2C1c1cc(OC)c(OC)c(OC)c1)OCO3` (stereo partly specified), for which the IC50 with A549 (Homo sapiens, A549) came to 110 nM; with SK-MEL-28, 210 nM; with P388, 210 nM; in the assay with HT-29 (Homo sapiens, HT-29), 21 nM. For the same molecule, the Selectivity index in assay [1] came to 10.
Consider `COC(=O)[C@@H]1C(/C=N/c2cc(OC)c(OC)c(OC)c2)=Cc2cc3c(cc2C1c1cc(OC)c(OC)c(OC)c1)OCO3` (stereo partly specified), for which the IC50 was determined as 210 nM in the assay on A549 (Homo sapiens, A549); 420 nM in the assay with SK-MEL-28; 850 nM in the assay with P388; 21 nM with HT-29 (Homo sapiens, HT-29). In addition, the Selectivity index in assay [1] amounted to 40.
Turning to `CC/N=C/C1=Cc2cc3c(cc2[C@@H](c2cc(OC)c(OC)c(OC)c2)[C@@H]1C(=O)OC)OCO3` (stereo in doubt; 5), the half-inhibitory concentration (IC50) with A549 (a549) amounted to 22 nM; in the assay with SK-MEL-28, 22 nM; in the assay on P388, 1100 nM; in the assay on HT-29 (ht-29), 2.2 nM. The Selectivity index in assay [1] came out at 500.
In the case of `CC/N=C/C1=Cc2cc3c(cc2[C@@H](c2cc(OC)c(OC)c(OC)c2)[C@@H]1C(=O)OC)OCO3` (stereo in doubt; 11), the IC50 was found to be 110 nM in the assay on A549 (a549) and 34 nM in the assay with HT-29 (ht-29).

What is called IC50 is the concentration at which inhibition is half-maximal.
